From ChEMBL document CHEMBL1156126, “Synthesis of some new pyrazolo[3,4-d]pyrimidine derivatives of expected anticancer and radioprotective activity” (Eur J Med Chem, 2010)
In brackets after ≈: the same amount, converted by molar mass.

How the values were obtained:
[1] = Antitumor activity against mouse EAC assessed as non viable cells at 75 ug/ml after 2 hrs by trypan blue exclusion assay; type: functional, Ehrlich
How it was run: (§1)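 EAC cells aspirated from ascitic fluid of preinoculated mice (line maintained by weekly i.p. transplantation), suspended in saline at 2.5×10⁶/ml. Compounds dissolved in DMSO:saline 0.7:0.3 at 1, 0.75, 0.5, 0.25 mg/ml stocks; 0.1 ml added to 0.8 ml saline plus 0.1 ml cells. Incubation 37 °C, 2 h; non-viable cells counted by trypan blue exclusion. IC50 taken from survival-versus-concentration curve.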

[2] = Antitumor activity against mouse EAC assessed as non viable cells at 25 ug/ml after 2 hrs by trypan blue exclusion assay; type: functional, Ehrlich; how it was run: as §1
[3] = Antitumor activity against mouse EAC assessed as non viable cells at 100 ug/ml after 2 hrs by trypan blue exclusion assay; type: functional, Ehrlich; how it was run: as §1
[4] = Antitumor activity against mouse EAC after 2 hrs by trypan blue exclusion assay; type: functional, cell-based; settings: Ehrlich; how it was run: as §1
[5] = Antitumor activity against mouse EAC assessed as non viable cells at 50 ug/ml after 2 hrs by trypan blue exclusion assay; type: functional, Ehrlich; how it was run: as §1
[6] = test system: Mus musculus; assay: Radioprotective activity in 6Gy gamma irradiated Swiss albino mouse assessed as reduction in gamma irradiation-inhibited blood glutathione content at 150 mg/kg, ip administered as 3 doses in alternative days up to 7 days pretreated 30 mins before gamma-irradiation relative to control; type: functional; parameters: scale not given: the % may be the effect or the level left; settings: route intraperitoneal
[7] = test system: Mus musculus; assay: Radioprotective activity in 6Gy gamma irradiated Swiss albino mouse assessed as reduction in lipid peroxidation at 150 mg/kg, ip administered as 3 doses in alternative days up to 7 days relative to control; type: functional; parameters: scale not given: the % may be the effect or the level left; settings: route intraperitoneal
[8] = test system: Mus musculus; assay: Radioprotective activity in 6Gy gamma irradiated Swiss albino mouse assessed as reduction in gamma irradiation-induced lipid peroxidation at 150 mg/kg, ip administered as 3 doses in alternative days up to 7 days pretreated 30 mins before gamma-irradiation relative to control; type: functional; parameters: scale not given: the % may be the effect or the level left; settings: route intraperitoneal
[9] = test system: Mus musculus; assay: Radioprotective activity in 6Gy gamma irradiated Swiss albino mouse assessed as […] at 150 mg/kg, ip administered as 3 doses in alternative days up to 7 days pretreated 30 mins before gamma-irradiation relative to control; type: functional; settings: route intraperitoneal
How it was run: (§2)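 Female Swiss albino mice (25–30 g), 10 per group. Test agent was suspended in carboxymethylcellulose and given ip every other day, 3 injections over 7 days, each 30 min before whole-body gamma irradiation (Cs-137, 6 Gy, 0.86 Gy/min). Groups were untreated, CMC, radiation-only and drug-only. Survival is the percentage of animals alive 7 days after the radiation dose.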

[10] = test system: Mus musculus; assay: Radioprotective activity in 6 Gy gamma irradiated Swiss albino mouse assessed as change in gamma irradiation-induced blood superoxide dismutase activity at 150 mg/kg, ip administered as 3 doses in alternative days up to 7 days pretreated 30 mins before gamma-irradiation relative to control; type: functional; settings: route intraperitoneal
[11] = test system: Mus musculus; assay: Radioprotective activity in 6Gy gamma irradiated Swiss albino mouse assessed as survival at 150 mg/kg, ip administered as 3 doses in alternative days up to 7 days relative to control; type: functional; settings: route intraperitoneal; how it was run: as §2
[12] = test system: Mus musculus; assay: Radioprotective activity in 6Gy gamma irradiated Swiss albino mouse assessed as increase in blood glutathione content at 150 mg/kg, ip administered as 3 doses in alternative days up to 7 days relative to control; settings: route intraperitoneal
[13] = test system: Mus musculus; assay: Radioprotective activity in 6 Gy gamma irradiated Swiss albino mouse assessed as change blood superoxide dismutase activity at 150 mg/kg, ip administered as 3 doses in alternative days up to 7 days relative to control; type: functional; settings: route intraperitoneal

Row | SMILES | Activity [1] | Activity [2] | Activity [3] | IC50 [4] | Activity [5] | Activity [6] | Activity [7] | Activity [8] | Activity [9] | Activity [10] | Activity [11] | Activity [12] | Activity [13]
1 | Nn1c(=O)[nH]c2c(cnn2-c2ccccc2)c1=O | 30% | 10% | 50% | 100 µg/mL (≈ 411 µM) | 20% |  |  |  |  |  |  |  | 
2 | O=c1c2cnn(-c3ccccc3)c2ncn1Cc1ccccc1 | 20% | 10% | 80% | 90 µg/mL (≈ 298 µM) | 10% |  |  |  |  |  |  |  | 
3 | Nn1cnc2c(cnn2-c2ccccc2)c1=S | 10% | 10% | 10% | > 100 µg/mL | 10% | 9.63% | 5.33% | -6.19% | 100% | -9.3% | 100% | 4.95% | -2.04%
4 | O=c1c2cnn(-c3ccccc3)c2nc2ocnn12 | 0% | 10% | 0% | > 100 µg/mL | 0% |  |  |  |  |  |  |  | 
5 | O=c1c2cnn(-c3ccccc3)c2nc2[nH]c3ccccc3n12 | 0% | 10% | 0% | > 100 µg/mL | 0% |  |  |  |  |  |  |  | 
6 | S=c1nc2c3cnn(-c4ccccc4)c3ncn2[nH]1 | 10% | 10% | 30% | > 100 µg/mL | 10% |  |  |  |  |  |  |  | 
7 | O=C1/C(=C/c2ccccc2)N=C(c2ccccc2)N1n1cnc2c(cnn2-c2ccccc2)c1=O | 0% | 10% | 0% | > 100 µg/mL | 0% |  |  |  |  |  |  |  | 
8 | O=c1oc2nc3c(cnn3-c3ccccc3)c(=O)n2c2ccccc12 | 30% | 10% | 30% | > 100 µg/mL | 10% |  |  |  |  |  |  |  | 
9 | CSC(=NS(=O)(=O)c1ccc(Nc2nn3c(=O)c4cnn(-c5ccccc5)c4nc3o2)cc1)SC | 10% | 10% | 20% | > 100 µg/mL | 10% |  |  |  |  |  |  |  | 
10 | COc1cccc2c1C(=O)c1c(O)c3c(c(O)c1C2=O)C[C@@](O)(C(=O)CO)C[C@@H]3O[C@H]1C[C@H](N)[C@H](O)[C@H](C)O1 [DOXORUBICIN] | 75% | 20% | 100% | 52 µg/mL (≈ 95.7 µM) | 55% |  |  |  |  |  |  |  | 
